In ChEMBL document CHEMBL4673255, “Acylated 1H-1,2,4-Triazol-5-amines Targeting Human Coagulation Factor XIIa and Thrombin: Conventional and Microscale Synthesis, Anticoagulant Properties, and Mechanism of Action” (J Med Chem, 2020):

Assays:
Plasma [1] = assay: (§1) Anticoagulant activity in human platelet-rich plasma assessed as reduction in TF-induced thrombin generation by measuring half life of clotting time at 100 uM preincubated for 15 mins followed by TF addition by Z-Gly-Gly-Arg-AMC substrate based calibrated automated thrombography (Rvb= 3 +/- 0.5 min); assay type: functional, cell-free
Procedure, shortened: (§2)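 Tissue-factor-triggered homogeneous thrombin generation followed by fluorogenic substrate cleavage. Read-outs: clotting time (T1/2), peak amplitude (Amax, AU/L), time to peak (Tmax) and ETP (AU·min/L). DMSO and buffer served as controls. n = 3, mean ± SD.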

Coagulation factor XII = biological target: T1, Coagulation factor XII (Homo sapiens, UniProt P00748); assay: Inhibition of human coagulation factor XIIA using Boc-Gln-Gly-Arg-AMC as fluorogenic substrate measured at 1 min interval for 1 hr by fluorometric assay
T1 sequence (P00748 whole entry): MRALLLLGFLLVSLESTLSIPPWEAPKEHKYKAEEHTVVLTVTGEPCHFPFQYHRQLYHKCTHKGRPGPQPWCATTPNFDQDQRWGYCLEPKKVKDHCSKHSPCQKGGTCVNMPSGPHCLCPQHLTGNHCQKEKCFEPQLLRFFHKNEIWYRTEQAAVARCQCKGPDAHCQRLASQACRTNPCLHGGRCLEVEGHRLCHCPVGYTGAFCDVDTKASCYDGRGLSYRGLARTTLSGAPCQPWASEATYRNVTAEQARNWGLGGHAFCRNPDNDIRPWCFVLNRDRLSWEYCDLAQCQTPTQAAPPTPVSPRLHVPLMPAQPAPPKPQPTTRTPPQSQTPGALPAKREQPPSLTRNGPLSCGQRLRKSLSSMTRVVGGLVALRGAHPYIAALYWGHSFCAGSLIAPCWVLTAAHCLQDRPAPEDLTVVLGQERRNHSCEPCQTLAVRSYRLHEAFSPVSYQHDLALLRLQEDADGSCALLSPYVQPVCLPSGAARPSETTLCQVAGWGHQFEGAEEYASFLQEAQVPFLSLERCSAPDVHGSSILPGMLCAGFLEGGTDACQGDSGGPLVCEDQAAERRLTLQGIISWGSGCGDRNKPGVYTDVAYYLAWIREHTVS

Plasminogen = Plasminogen (Homo sapiens, UniProt P00747); assay: Inhibition of human plasmin using Mes-dArg-Phe-Arg-AMC as fluorogenic substrate measured at 1 min interval for 1 hr by fluorometric assay
Coagulation factor XI = Coagulation factor XI (Homo sapiens, UniProt P03951); assay: Inhibition of human coagulation factor XIA using Mes-dArg-Pro-Arg-AMC as fluorogenic substrate measured at 1 min interval for 1 hr by fluorometric assay
Plasma kallikrein = Plasma kallikrein (Homo sapiens, UniProt P03952); assay: Inhibition of human kallikrein using Mes-dArg-Pro-Arg-AMC as fluorogenic substrate measured at 1 min interval for 1 hr by fluorometric assay
[2] = Inhibition of porcine trypsin using Z-Gly-Gly-Arg-AMC as fluorogenic substrate measured at 1 min interval for 1 hr by fluorometric assay; design: species or system Sus scrofa
[3] = biological target: T2, Coagulation factor XII (Homo sapiens) (UniProt P00748); assay: Inhibition of human coagulation factor XIIA using Boc-Gln-Gly-Arg-AMC as fluorogenic substrate at 100 nM measured at 1 min interval for 1 hr by fluorometric assay relative to control
T2 sequence (whole entry): T1 sequence (P00748 whole entry)
Procedure, shortened: (§3)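 Screening of crude microscale amide-coupling products. Conversion was measured by 1H NMR and product content normalised to 76 µmol/L in DMSO, then tested at 1 µM and 100 nM in the fluorogenic FXIIa or thrombin assay. A 0-conversion reaction served as blank. Percent inhibition is from triplicates.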

HepG2 = assay: Cytotoxicity against human HepG2 cells assessed as reduction in cell viability at 100 uM incubated for 48 hrs by alamar blue assay relative to control; assay type: cell-based; conditions: hepg2, 48 h
[4] = biological target: T2, Coagulation factor XII (Homo sapiens); assay: Inhibition of human coagulation factor XIIA in presence of Boc-Gln-Gly-Arg-AMC as fluorogenic substrate at 1 uM measured at 1 min interval for 1 hr by fluorometric assay relative to control; procedure, shortened: as §3
Blood [5] = assay: Effect on blood coagulation in human blood assessed as increase in prothrombin time at 300 uM incubated for 3 mins followed by CaCl2 addition by PT reagent based assay relative to control; assay type: ADME, tissue-based; conditions: 0.05 h
Procedure, shortened: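 Clotting was started with PT reagent already containing CaCl2, prewarmed to 37 °C, and clotting time was recorded. Increase is given relative to DMSO; at least triplicate, mean ± SD.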

Plasma [6] = assay: as §1, with “Tmax” for “half life”, “(reference value: 8.1” for “(Rvb= 3”, “0.6” for “0.5”; assay type: functional, cell-free; procedure, shortened: as §2
Plasma [7] = assay: as §1, with “amplitude” for “half life”, “thrombin peak” for “clotting time”, “(reference value: 63” for “(Rvb= 3”, “3.7 AU/L)” for “0.5 min)”; assay type: functional; conditions: 0.25 h; procedure, shortened: as §2
Monoglyceride lipase = biological target: T3, Monoglyceride lipase (Homo sapiens, UniProt Q99685); assay: Inhibition of human recombinant MAGL using 1,3-dihydroxypropan-2-yl 4-pyren-1-ylbutanoate as substrate measured after 45 mins by reverse-phase HPLC-based fluorescence assay
T3 sequence (Q99685 whole entry): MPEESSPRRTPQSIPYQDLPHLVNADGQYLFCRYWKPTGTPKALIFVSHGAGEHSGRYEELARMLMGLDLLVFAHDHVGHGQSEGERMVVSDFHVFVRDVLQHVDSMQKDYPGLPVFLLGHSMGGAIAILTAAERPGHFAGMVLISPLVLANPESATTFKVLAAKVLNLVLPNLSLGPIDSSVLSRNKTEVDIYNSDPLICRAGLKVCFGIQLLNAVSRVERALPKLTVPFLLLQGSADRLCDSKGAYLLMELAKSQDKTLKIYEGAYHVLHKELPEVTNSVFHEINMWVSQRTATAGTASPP

Blood [8] = assay: Anticoagulant activity in human blood assessed as increase in activated partial thromboplastin time at 300 uM incubated for 1 min by aPTT reagent based assay relative to control; assay type: functional
Procedure, shortened: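 Compounds were tested at 300 µM, and the increase was expressed relative to DMSO. The doubling concentration (EC2×) is the concentration prolonging aPTT twofold. At least triplicate, mean ± SD.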

Prothrombin [9] = biological target: T4, Prothrombin (Homo sapiens, UniProt P00734); assay: Inhibition of human coagulation factor alpha-thrombin using Boc-Val-Pro-Arg-AMC as fluorogenic substrate measured at 1 min interval for 1 hr by fluorometric assay
Prothrombin [10] = biological target: T4, Prothrombin; assay: Inhibition of human coagulation factor thrombin using Boc-Val-Pro-Arg-AMC as fluorogenic substrate at 100 nM measured at 1 min interval for 1 hr by fluorometric assay relative to control; procedure, shortened: as §3
Plasma [11] = assay: as §1, with “endogenous thrombin potential” for “half life of clotting time”, “(reference value: 1203” for “(Rvb= 3”, “44 AU.min/L)” for “0.5 min)”; assay type: functional; conditions: 0.25 h; procedure, shortened: as §2

Coagulation factor XI, sequence (P03951 19-387 limits assumed): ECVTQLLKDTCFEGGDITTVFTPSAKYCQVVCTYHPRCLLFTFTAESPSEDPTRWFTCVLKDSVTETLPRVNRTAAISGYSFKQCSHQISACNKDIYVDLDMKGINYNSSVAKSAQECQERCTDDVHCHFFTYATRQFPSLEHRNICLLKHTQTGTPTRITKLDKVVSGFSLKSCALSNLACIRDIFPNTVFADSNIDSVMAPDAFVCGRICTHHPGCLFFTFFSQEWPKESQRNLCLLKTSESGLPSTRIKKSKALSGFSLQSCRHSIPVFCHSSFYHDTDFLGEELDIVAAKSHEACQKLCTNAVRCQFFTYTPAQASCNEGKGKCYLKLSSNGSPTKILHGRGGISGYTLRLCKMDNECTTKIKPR
Coagulation factor XI, sequence (P03951 388-625 limits assumed): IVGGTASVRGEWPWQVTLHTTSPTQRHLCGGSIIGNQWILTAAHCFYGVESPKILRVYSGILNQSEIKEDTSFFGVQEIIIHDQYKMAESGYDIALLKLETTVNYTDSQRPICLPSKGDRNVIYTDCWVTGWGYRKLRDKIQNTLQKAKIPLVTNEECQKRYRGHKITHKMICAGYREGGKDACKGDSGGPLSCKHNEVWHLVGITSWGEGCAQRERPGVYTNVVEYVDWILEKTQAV
Plasma kallikrein, sequence (P03952 20-390 limits assumed): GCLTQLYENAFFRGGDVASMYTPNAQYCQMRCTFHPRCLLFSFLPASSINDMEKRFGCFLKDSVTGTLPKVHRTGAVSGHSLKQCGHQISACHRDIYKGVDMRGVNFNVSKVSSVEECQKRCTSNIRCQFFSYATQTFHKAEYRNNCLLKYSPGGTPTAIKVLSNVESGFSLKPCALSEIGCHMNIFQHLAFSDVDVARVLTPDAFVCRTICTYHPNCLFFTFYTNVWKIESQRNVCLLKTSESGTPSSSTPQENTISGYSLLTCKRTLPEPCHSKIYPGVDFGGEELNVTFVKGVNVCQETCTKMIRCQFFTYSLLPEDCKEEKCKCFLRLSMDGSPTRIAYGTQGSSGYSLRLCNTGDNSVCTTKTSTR
Plasma kallikrein, sequence (P03952 391-638 limits assumed): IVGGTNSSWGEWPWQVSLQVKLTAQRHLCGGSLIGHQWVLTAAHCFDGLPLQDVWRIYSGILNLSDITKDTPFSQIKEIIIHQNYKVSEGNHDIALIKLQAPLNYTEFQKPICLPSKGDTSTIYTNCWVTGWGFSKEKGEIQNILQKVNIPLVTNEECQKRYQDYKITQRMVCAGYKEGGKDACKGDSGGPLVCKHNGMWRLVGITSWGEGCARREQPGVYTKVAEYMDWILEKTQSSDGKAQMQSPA
Plasminogen, sequence (P00747 97-580 limits assumed): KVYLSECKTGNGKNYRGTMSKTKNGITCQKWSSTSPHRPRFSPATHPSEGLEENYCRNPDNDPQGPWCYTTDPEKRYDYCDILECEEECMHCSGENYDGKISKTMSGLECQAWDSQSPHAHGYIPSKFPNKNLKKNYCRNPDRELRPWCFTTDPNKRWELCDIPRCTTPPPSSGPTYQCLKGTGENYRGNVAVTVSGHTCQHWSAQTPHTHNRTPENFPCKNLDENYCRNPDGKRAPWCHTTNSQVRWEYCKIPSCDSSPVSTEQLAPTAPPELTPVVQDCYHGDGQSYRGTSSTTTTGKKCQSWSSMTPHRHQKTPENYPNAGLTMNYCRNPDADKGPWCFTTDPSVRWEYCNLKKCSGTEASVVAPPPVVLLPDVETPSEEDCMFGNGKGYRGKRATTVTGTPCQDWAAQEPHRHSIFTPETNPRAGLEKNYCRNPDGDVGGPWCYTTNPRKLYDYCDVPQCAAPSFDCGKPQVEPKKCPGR
Plasminogen, sequence (P00747 581-810 limits assumed): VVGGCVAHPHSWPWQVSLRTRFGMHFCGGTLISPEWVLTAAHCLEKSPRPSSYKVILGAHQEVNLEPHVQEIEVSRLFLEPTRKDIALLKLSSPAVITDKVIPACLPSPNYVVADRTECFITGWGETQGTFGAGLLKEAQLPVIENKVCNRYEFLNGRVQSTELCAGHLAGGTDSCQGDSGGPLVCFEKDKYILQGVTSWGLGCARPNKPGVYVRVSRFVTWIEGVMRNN

SMILES | T1/2 (Plasma [1]) [min] | IC50 (Coagulation factor XII) [µM] | IC50 (Plasminogen) [µM] | IC50 (Coagulation factor XI) [µM] | IC50 (Plasma kallikrein) [µM] | IC50 [2] [µM] | inhibition [3] [%] | Activity (HepG2) [%] | inhibition [4] [%] | Activity (Blood [5]) [%] | Tmax (Plasma [6]) [min] | Activity (Plasma [7]) [AU/L] | IC50 (Monoglyceride lipase) [µM] | Activity (Blood [8]) [%] | IC50 (Prothrombin [9]) [µM] | inhibition (Prothrombin [10]) [%] | Activity (Plasma [11]) [AU.min/L]
Nc1nc(-c2ccccn2)nn1C(=O)c1ccc2ccccc2c1 | 2.3 | 0.138 | > 5 | > 5 | > 5 | > 5 | 19 | 25 | 77 | 575 | 8 | 175.5 | > 5 | 212 | 0.027 | 55 | 2160
Nc1nc(-c2ccccn2)nn1C(=O)c1cccc2ccccc12 | 2.7 | 0.029 | > 5 | > 5 | > 5 | > 5 | 77 | 8 | 98 | 14 | 7 | 53.3 | > 5 | 176 | 0.375 | 13 | 738
